One compound from ChEMBL document CHEMBL4725413, “Quinoline-Pyrazole Scaffold as a Novel Ligand of Galectin-3 and Suppressor of TREM2 Signaling” (ACS Med Chem Lett, 2020) can be followed below.

Assay [1] in a line: Inhibition of recombinant human galectin-3/recombinant human TREM2 interaction assessed as reduction in TR-FRET signal incubated for 3 hrs by TR-FRET assay. The essentials: (§1)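 TR-FRET using Eu cryptate-labelled galectin-3 (donor) and Alexa Fluor 647-labelled TREM2 (acceptor). Disruption of binding lowers the TR-FRET ratio. Single-point screening was at 10 μM, with hits defined as >5 SD below the mean signal. Dose-response runs gave IC50.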
A general note: TR-FRET usually uses a lanthanide donor and a delayed reading to cut background.

Assay [2] deals with T1, Galectin-3 (Homo sapiens, UniProt P17931). Put plainly: Binding affinity to recombinant human galectin 3 assessed as dissociation constant by SPR assay. Summed up:
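SPR with galectin-3 for Kd estimation. TREM2 was also run by SPR as a counter-target.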
Background: Surface plasmon resonance follows binding to a sensor surface in real time, without labels.

In assay [3] the target is T1, Galectin-3. Put plainly: Inhibition of galectin 3 in mouse BWZ cells transfected with TREM2 and DAP12 assessed as reduction in lacZ activity incubated for 24 hrs by lacZ reporter gene based beta-galactosidase assay. The class given is cell-based. To be noted: dose microM 2.5-10, time 24.0 hrs. Summed up: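 TREM2-DAP12 reporter assay in BWZ thymoma cells transfected with TREM2 and DAP12. Galectin-3 (5 μM) was the stimulant, co-incubated with a range of compound concentrations. NFAT-driven LacZ β-galactosidase activity was the read-out. Controls were unstimulated cells and galectin-stimulated cells without compound, plus untransfected BWZ cells. Mean ± SD, n = 3.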
In general terms: In a reporter assay the amount or activity of a reporter protein is the signal.

For assay [4], the system named is BV-2. Put plainly: Antiinflammatory activity in mouse BV-2 cells assessed as reduction in Abeta-induced TNFalpha release at 10 uM incubated for 12 hrs by ELISA relative to control. The class given is functional. The essentials:
(§2)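 BV2 microglia co-treated with Aβ fibrils (10 μM) for 12 h, with or without a range of test-compound concentrations. TNFα, IL12 and IL8 were quantified in culture medium. Values are relative to untreated control. Mean ± SD, n = 3.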

Assay [5] deals with T1, Galectin-3. Briefly: Binding affinity to recombinant human galectin 3 assessed as dissociation constant by fluorescent anisotropy assay. Summed up:
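Fluorescence anisotropy. Increasing galectin concentrations were titrated against a fixed concentration of small molecule until anisotropy reached a maximum (saturation), and Kd was derived from this.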

In assay [6] the test system is BV-2. Briefly: Antiinflammatory activity in mouse BV-2 cells assessed as reduction in Abeta-induced IL-12 release incubated for 12 hrs by ELISA. The assay is classed as functional, cell-based. Particulars: dose microM 2.5-10, time 12.0 hrs. Summed up:
as §2

Assay [7] concerns the target Galectin-1 (Homo sapiens, UniProt P09382). Put plainly: Binding affinity to recombinant human galectin 1 assessed as dissociation constant by fluorescent anisotropy assay.
The species entered for assay [8] is Homo sapiens. Put plainly: Inhibition of recombinant human galectin-3/recombinant human TREM2 interaction assessed as reduction in TR-FRET signal at 10 uM incubated for 3 hrs by TR-FRET assay relative to control. Summed up: as §1
Assay [9] concerns BV-2. Briefly: Antiinflammatory activity in mouse BV-2 cells assessed as reduction in Abeta-induced IL-8 release incubated for 12 hrs by ELISA. The assay is classed as functional, cell-based. Particulars: dose microM 2.5-10, time 12.0 hrs. Summed up:
as §2

Assay [10] relates to BV-2. Briefly: Antiinflammatory activity in mouse BV-2 cells assessed as reduction in Abeta-induced TNFalpha release incubated for 12 hrs by ELISA. The assay is classed as functional, cell-based. To be noted: dose microM 2.5-10, time 12.0 hrs. Summed up: as §2
Assay [11] deals with BV-2. Put plainly: Antiinflammatory activity in mouse BV-2 cells assessed as reduction in Abeta-induced IL-12 release at 10 uM incubated for 12 hrs by ELISA relative to control. The assay is classed as functional. The essentials: as §2

The structures appear in SMILES notation.

T1 sequence (P17931 whole entry): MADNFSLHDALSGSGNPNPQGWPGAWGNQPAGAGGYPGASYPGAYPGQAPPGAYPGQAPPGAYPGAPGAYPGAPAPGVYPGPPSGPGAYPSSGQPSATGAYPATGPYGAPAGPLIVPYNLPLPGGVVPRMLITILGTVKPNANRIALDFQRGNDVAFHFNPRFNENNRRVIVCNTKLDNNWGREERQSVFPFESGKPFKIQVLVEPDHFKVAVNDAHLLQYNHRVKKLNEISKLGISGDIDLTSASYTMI
Galectin-1, sequence (P09382 whole entry): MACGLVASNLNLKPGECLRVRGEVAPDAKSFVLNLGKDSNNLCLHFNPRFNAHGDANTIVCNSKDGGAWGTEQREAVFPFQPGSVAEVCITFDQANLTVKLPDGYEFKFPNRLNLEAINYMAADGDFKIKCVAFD

Usually IC50 stands for the concentration that inhibits the measured activity by half. The Kd is the constant that tells how readily two partners part at equilibrium. By inhibition is commonly meant how much of the control response was suppressed. Take `Cn1cc(-c2ccncc2)c(-c2ccc(OCc3ccc4ccccc4n3)cc2)n1` [MARDEPODECT]: the IC50 in [1] turned out to be 91 nM. In addition, the Kd in assay [2] is 290 nM; in assay [5] it was 150 nM; in assay [7], more than 500 µM. The inhibition entry is “Dose-dependent effect” in assay [3]; “Dose-dependent effect” in assay [6]; more than 95% in assay [8]; “Dose-dependent effect” in assay [9]; “Dose-dependent effect” in assay [10]. Moreover, the results for the inhibition at 10 µM in [4] and in assay [11] were 50% and 40%, respectively.
